Our source for the IC50 and Toxicity ratio values is ChEMBL document CHEMBL1129062, “6- and 7-substituted 2-[2'-(dimethylamino)ethyl]-1,2-dihydro-3H-dibenz[de,h] isoquinoline-1,3-diones: synthesis, nucleophilic displacements, antitumor activity, and quantitative structure-activity relationships” (J Med Chem, 1996).

A short description of data set [1]: An average for IC50 values in the two solid tumor cell lines and sensitive L1210 leukemia cell line. In kind it is functional, cell-based.
For another data set, the system named is Tumor cell line. Nature of the data set: An average for IC50 values in the two solid tumor cell lines. The data set is classed as functional, cell-based.
Another data set deals with UACC-375. Nature of the data set: Inhibitory activity against […] cell line. In kind it is functional, cell-based. The following applies: Homo sapiens.
In the next data set the test system is OVCAR-3. Nature of the data set: Inhibitory activity against OVCAR-3 cell line. In kind it is functional, cell-based. The following applies: Homo sapiens.
The subject of data set [2] is L1210. Nature of the data set: Inhibitory activity against sensitive L1210 cell lines. In kind it is functional, cell-based. The following applies: Mus musculus.
Data set [3] has as its system L1210. Nature of the data set: Inhibitory activity against resistant murine leukemia L1210 cell lines. The data set is classed as functional, cell-based. The following applies: Mus musculus.
The species named for a further data set is Rattus norvegicus. Nature of the data set: Cardiotoxicity by a neonatal rat heart myocyte assay. In kind it is toxicity. The procedure, abridged: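 Neonatal rat heart myocytes exposed to drug for 1 h. Read-out is the ATP/protein ratio relative to untreated control myocytes. IC50 is the 1-h concentration that reduces this ratio to 50% of control.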
Data set [4] in a line: Toxicity ratio determined by the quotient of IC50 values in the myocytes divided by the average value in the three tumor lines. In kind it is functional. The procedure, abridged:
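Ratio is the myocyte cardiotoxicity IC50 (1-h exposure, ATP/protein ratio versus untreated myocytes) divided by the mean IC50 in sensitive L1210 and the two human tumor lines, measured with continuous exposure.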

Molecules are shown by their SMILES.

`CCc1ccc2c3c(c4ccccc4cc13)C(=O)N(CCN(C)C)C2=O`: the IC50 (as a rule, the concentration at which inhibition is half-maximal) in data set [1] was determined as 409 nM; in the data set with Tumor cell line it was 522 nM; in the data set on UACC-375, 522 nM; in the data set with OVCAR-3, 522 nM; in the data set with L1210 [2], 183 nM; with L1210 [3], 235 nM. In addition, the concentration for half-maximal inhibition (IC50) in the data set filed under Rattus norvegicus was found to be 7830 nM. Also, in data set [4], the Toxicity ratio is reported as 19.
Take `CN(C)CCN1C(=O)c2ccc(N)c3cc4ccccc4c(c23)C1=O`: the 50% inhibitory concentration (IC50) in data set [1] came out at 74 nM; in the data set on Tumor cell line, 109 nM; in the data set filed under Rattus norvegicus, 1490 nM. In data set [4], the Toxicity ratio is given as 20.
Take `CC(=O)Nc1c2ccccc2c2c3c(cccc13)C(=O)N(CCN(C)C)C2=O`: the half-maximal inhibitory concentration (IC50) was 649 nM in data set [1]; 730 nM in the data set on Tumor cell line; 730 nM in the data set with UACC-375; 730 nM in the data set on OVCAR-3; 487 nM with L1210 [2]; 487 nM with L1210 [3]. For the same compound, in the data set filed under Rattus norvegicus, the IC50 was above 23600 nM. The Toxicity ratio in data set [4] is given as above 36.
Consider `CSc1c2ccccc2c2c3c(cccc13)C(=O)N(CCN(C)C)C2=O`, for which the IC50 was 2790 nM in data set [1]; 1060 nM in the data set with Tumor cell line; 1380 nM in the data set with UACC-375; 750 nM with OVCAR-3; 6250 nM in the data set with L1210 [2]; 1220 nM in the data set on L1210 [3]. Besides, in the data set filed under Rattus norvegicus, the IC50 is above 50000 nM. Besides, the Toxicity ratio in data set [4] is recorded as above 18.
As to `CN(C)CCN1C(=O)c2cccc3c(Cl)c4ccccc4c(c23)C1=O`, the concentration for half-maximal inhibition (IC50) in data set [1] came out at 351 nM; with Tumor cell line, 450 nM; in the data set with UACC-375, 514 nM; in the data set with OVCAR-3, 386 nM; in the data set on L1210 [2], 154 nM; in the data set with L1210 [3], 206 nM. Also, in the data set filed under Rattus norvegicus, the IC50 was 10800 nM. The Toxicity ratio in data set [4] was determined as 31.
As to `CN(C)CCN1C(=O)c2ccc(Cl)c3cc4c(Cl)cccc4c(c23)C1=O`, the half-maximal inhibitory concentration (IC50) was determined as 630 nM in data set [1]; 709 nM in the data set on Tumor cell line; 472 nM in the data set with UACC-375; 945 nM in the data set on OVCAR-3; 472 nM in the data set on L1210 [2]; 590 nM in the data set with L1210 [3]. Moreover, the IC50 in the data set filed under Rattus norvegicus was above 23600 nM. Moreover, in data set [4], the Toxicity ratio is above 37.
Regarding `CN(C)CCN1C(=O)c2ccc(NCCO)c3cc4ccccc4c(c23)C1=O`, the IC50 in data set [1] was found to be 24 nM; in the data set with Tumor cell line, 34 nM; with UACC-375 it was 48 nM; in the data set on OVCAR-3, 19 nM; with L1210 [2] it was 6 nM; in the data set with L1210 [3], 48 nM. In addition, the IC50 in the data set filed under Rattus norvegicus turned out to be 1210 nM. Also, in data set [4], the Toxicity ratio turned out to be 50.
Regarding `Cc1c2ccccc2c2c3c(cccc13)C(=O)N(CCN(C)C)C2=O`, the IC50 in data set [1] amounted to 35 nM; with Tumor cell line it was 35 nM; with UACC-375, 42 nM; in the data set on OVCAR-3, 28 nM; in the data set on L1210 [2], 34 nM; in the data set on L1210 [3], 70 nM. The same compound yielded an IC50 in the data set filed under Rattus norvegicus of 1680 nM. For the same compound, the Toxicity ratio in data set [4] was found to be 49.
As to `CN(C)CCN1C(=O)c2ccc(S(C)(=O)=O)c3cc4ccccc4c(c23)C1=O`, the concentration for half-maximal inhibition (IC50) amounted to 73 nM in data set [1]; 93 nM in the data set with Tumor cell line; 93 nM in the data set on UACC-375; 93 nM with OVCAR-3; 35 nM in the data set on L1210 [2]; 35 nM in the data set on L1210 [3]. Moreover, the midpoint of inhibition in the data set filed under Rattus norvegicus, the IC50, lay at 2320 nM. The Toxicity ratio in data set [4] is given as 32.
In the case of `CC(=O)Nc1ccc2c3c(c4ccccc4cc13)C(=O)N(CCN(C)C)C2=O`, the concentration for half-maximal inhibition (IC50) in data set [1] amounted to 4620 nM; in the data set with Tumor cell line, 6680 nM; in the data set with UACC-375, 7290 nM; in the data set on OVCAR-3 it was 6080 nM; with L1210 [2] it was 486 nM; in the data set on L1210 [3], 729 nM. The compound further showed a concentration for half-maximal inhibition (IC50) in the data set listed under Rattus norvegicus of 12900 nM. Further, the Toxicity ratio in data set [4] was 2.8.
On to `CN(C)CCN1C(=O)c2ccc(O)c3cc4ccccc4c(c23)C1=O`, for which the IC50 in data set [1] worked out at 1360 nM; in the data set on Tumor cell line, 1930 nM; in the data set with UACC-375, 3130 nM; in the data set with OVCAR-3, 723 nM; in the data set on L1210 [2], 217 nM; in the data set on L1210 [3], 145 nM. This compound also displayed a 50% inhibitory concentration (IC50) in the data set filed under Rattus norvegicus above 24100 nM. Also, in data set [4], the Toxicity ratio is given as above 18.
